Measured values published in ChEMBL document CHEMBL1127492, “Novel potassium channel openers: synthesis and pharmacological evaluation of new N-(substituted-3-pyridyl)-N'-alkylthioureas and related compounds” (1994).
Activity calls are given as the source filed them. The rule behind the calls is not given here.

What was measured:
Format in all cases: functional
Rattus norvegicus [1] = test: Maximum percent fall in Systolic blood pressure (SBP) was measured in anesthetized normotensive rat for 30 mins after intravenous (iv) injection at 0.1 mg/kg dose
How it was run: (§1)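 Male normotensive rats under anesthesia; compound given as iv bolus via tail vein. Blood pressure and heart rate recorded by pressure transducer coupled to polygraph. Systolic pressure followed for 30 min after injection; value is maximum percent fall in SBP, n = 4.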

Rattus norvegicus [2] = species: Rattus norvegicus; test: Negative logarithm of the concentration causing a 100% inhibition of spontaneous mechanical activity in rat portal vein is determined in vitro
How it was run: (§2)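 Rat portal vein strips in buffer (pH 7.2) at 37 °C, gassed 5% CO2 in O2, under 0.5 g tension. Spontaneous contractions recorded isometrically by force-displacement transducer. Strips equilibrated 30 min, then compounds added cumulatively. Values are means of four independent experiments.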

Rattus norvegicus [3] = test: Maximum percent fall in Systolic blood pressure (SBP) was measured in anesthetized normotensive rat for 30 mins after intravenous (iv) injection at 0.3 mg/kg dose; how it was run: as §1
Rattus norvegicus [4] = test: Maximum percent fall in Systolic blood pressure (SBP) was measured in anesthetized normotensive rat for 30 mins after intravenous (iv) injection at 1 mg/kg dose; how it was run: as §1
Rattus norvegicus [5] = test: Maximum percent fall in Systolic blood pressure (SBP) was measured in anesthetized normotensive rat for 30 mins after intravenous (iv) injection at 0.03 mg/kg dose; how it was run: as §1
Rattus norvegicus [6] = test: Maximum percent fall in Systolic blood pressure (SBP) was measured in anesthetized normotensive rat for 30 mins after intravenous (iv) injection at 3 mg/kg dose; how it was run: as §1
Rattus norvegicus [7] = species: Rattus norvegicus; test: Negative logarithm of the concentration causing a 100% inhibition of spontaneous mechanical activity in rat portal vein is determined in vitro; No response; how it was run: as §2

Compound	Decrease in SBP (Rattus norvegicus [1]) [%]	pEC100 (Rattus norvegicus [2])	Decrease in SBP (Rattus norvegicus [3]) [%]	Decrease in SBP (Rattus norvegicus [4]) [%]	Decrease in SBP (Rattus norvegicus [5]) [%]	Decrease in SBP (Rattus norvegicus [6]) [%]	pEC100 (Rattus norvegicus [7])
Nc1ccc(N/C(S)=N/[C@H]2CC3C=CC2C3)cn1 (stereo partly specified)	24	7	32	–	–	–	–
CC(/N=C(\NC#N)Nc1ccc(N)nc1)C(C)(C)C (stereo unspecified)	–	6	24	30	–	–	–
CC(/N=C(/NC#N)Nc1cccnc1)C(C)(C)C (stereo unspecified)	37	7	–	–	26	–	–
N#CN=C(Nc1ccc(N)[n+]([O-])c1)N[C@@H]1C[C@H]2CC[C@@H]1C2	–	6	–	16	–	–	–
CC(/N=C(\S)Nc1ccc(C#N)nc1)C(C)(C)C (stereo unspecified)	13	5.7	28	–	–	–	–
CC(/N=C(\S)Nc1ccc(C(N)=O)nc1)C(C)(C)C (stereo unspecified)	–	5	–	9	–	–	–
CC(/N=C(\NC#N)Nc1ccc(N)[n+]([O-])c1)C(C)(C)C (stereo unspecified)	–	5.5	16	22	–	–	–
CC(/N=C(\S)Nc1ccc(NN)nc1)C(C)(C)C (stereo unspecified)	–	4	–	–	–	26	–
CC1(C)CCCC[C@@H]1/N=C(\S)Nc1ccc(N)nc1	–	5.5	–	26	–	–	–
CCC(C)(C)/N=C(\S)Nc1ccc(N)nc1	–	5	15	31	–	–	–
N#CN/C(=N\C1CC2CCC1CC2)Nc1ccc(N)nc1 (stereo unspecified)	17	6	28	–	–	–	–
CC1(C)[C@@H]2CC[C@@]1(C)[C@H](NC(=S)Nc1ccc(N)nc1)C2	14	6.5	–	41	–	–	–
C[C@]12CC[C@H](CC1/N=C(\NC#N)Nc1ccc(N)nc1)C2 (stereo partly specified)	26	7.5	33	–	–	–	–
CC(C)(C)C1CCCCC1/N=C(\S)Nc1ccc(N)nc1 (single isomer, unassigned)	–	5	–	12	–	–	–
Nc1ccc(N/C(S)=N/C23CC4CC(CC(C4)C2)C3)cn1	–	6.5	–	24	–	–	–
CSc1ccc(N/C(S)=N/C(C)C(C)(C)C)cn1 (stereo unspecified)	–	5	10	–	–	–	–
CNc1ccc(N/C(S)=N/C(C)C(C)(C)C)cn1 (stereo unspecified)	–	5	8	25	–	–	–
Nc1cncc(N/C(S)=N/C2CCCCC2)c1	–	5	–	7	–	23	–
Nc1ccc(NC(=S)NC2C[C@H]3CC[C@@H]2C3)cn1 (single isomer, unassigned; 22e)	19	7	41	–	–	–	–
CC(/N=C(\S)Nc1ccc(N)nc1)C(C)(C)C (stereo unspecified)	–	6	29	32	–	–	–
CC(C)(C)/N=C(\NC#N)Nc1ccc(N)nc1	–	6	15	28	–	–	–
CC1(C)[C@H]2CC[C@](C)(C2)[C@H]1NC(=S)Nc1ccc(N)nc1	–	5.5	–	29	–	39	–
CC(C)(C)/N=C(\NC#N)Nc1ccc(N)[n+]([O-])c1	–	4.5	–	19	–	20	–
CC(C)(C)[C@H]1CC[C@@H](/N=C(\S)Nc2ccc(N)nc2)CC1	–	–	–	9	–	–	inactive

Compound	Decrease in SBP (Rattus norvegicus [1]) [%]	pEC100 (Rattus norvegicus [2])	Decrease in SBP (Rattus norvegicus [3]) [%]	Decrease in SBP (Rattus norvegicus [4]) [%]	Decrease in SBP (Rattus norvegicus [5]) [%]	Decrease in SBP (Rattus norvegicus [6]) [%]	pEC100 (Rattus norvegicus [7])
CC(/N=C(\NC#N)Nc1cc[n+]([O-])cc1)C(C)(C)C (stereo unspecified)	–	5	13	–	–	–	–
CC(/N=C(\S)Nc1ccc(Nc2ccccc2)nc1)C(C)(C)C (stereo unspecified)	–	–	–	5	–	–	inactive
CC(/N=C(\S)Nc1ccc(Cl)nc1)C(C)(C)C (stereo unspecified)	–	5.7	27	41	–	–	–
CC(/N=C(\S)Nc1ccc(NCCN)nc1)C(C)(C)C (stereo unspecified)	–	–	–	3	–	–	inactive
CCCC/N=C(\S)Nc1cnccc1N	–	3	–	–	–	13	–
Nc1ccc(NC(=S)NC2C[C@H]3CC[C@@H]2C3)cn1 (single isomer, unassigned; 22g)	–	7	34	22	–	–	–
COc1ccc(N/C(S)=N/C(C)C(C)(C)C)cn1 (stereo unspecified)	–	5	–	17	–	30	–
C[C@]12CC[C@H](C[C@H]1NC(=S)Nc1ccc(N)nc1)C2	27	7	36	–	–	–	–
C[C@]12CC[C@H](C[C@@H]1NC(=NC#N)Nc1ccc(N)[n+]([O-])c1)C2	–	6	18	31	–	–	–
Nc1ncccc1/N=C(\S)NC1CCCCC1	–	4	–	9	–	21	–
Nc1ccc(N/C(S)=N/C2CCCCC2)cn1	–	5	–	26	–	35	–
CC1(C)CCC[C@H](/N=C(\S)Nc2ccc(N)nc2)C1	–	5	–	25	–	–	–
Cc1ccc(N/C(S)=N/C(C)C(C)(C)C)cn1 (stereo unspecified)	–	5.7	18	30	–	–	–
N#CN/C(=N\C1CC2CCC1CC2)Nc1ccc(N)[n+]([O-])c1 (stereo unspecified)	–	5	12	20	–	–	–
N#CN/C(=N\[C@H]1C[C@H]2CC[C@@H]1C2)Nc1ccc(N)nc1	25	6.5	32	–	–	–	–
Nc1ccc(N/C(S)=N/C2CC3CCC2CC3)cn1 (stereo unspecified)	26	7	43	–	–	–	–
C[C@@H]1[C@H](NC(=S)Nc2ccc(N)nc2)CC2C[C@@H]1C2(C)C	–	5	–	16	–	–	–
CC(/N=C(\S)Nc1ccc(N2CCCCC2)nc1)C(C)(C)C (stereo unspecified)	–	–	–	10	–	–	inactive
CC(/N=C(\S)Nc1ccc(-n2ccnc2)nc1)C(C)(C)C (stereo unspecified)	–	3.7	–	–	–	11	–
CC(C)C/N=C(\S)Nc1ccc(N)nc1	–	4.7	12	23	–	–	–
Nc1ccncc1/N=C(\S)NC1CCCCC1	–	5	–	22	–	27	–
CC(N/C(=N\C#N)Nc1ccncc1)C(C)(C)C (stereo unspecified) [PINACIDIL ANHYDROUS]	25	7	31	–	–	–	–
CC(/N=C(\S)Nc1ccc(O)nc1)C(C)(C)C (stereo unspecified)	–	4	–	7	–	–	–
C/N=C(\S)Nc1cnccc1N	–	–	–	–	–	15	inactive
